# Measured values published in ChEMBL document CHEMBL3244290, “N-Alkyl derivatives of (+/-)-alpha-methyldopamine” (J Med Chem, 1979).
# Activity calls are given as the source filed them. The calls are words filed in the database; no cut-off is given here.
# Columns and labels:
# Rattus norvegicus [1] = test: Induction of rotation in rat with unilateral denervation of caudate nucleus at 1 mg/kg, sc; format: functional, organism-based; design: dose 1 mg/kg
# Outline: (§1)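 Rats given a unilateral 6-hydroxydopamine injection into the substantia nigra. Compounds dosed subcutaneously and the rotations they induced were counted. Apomorphine served as the reference.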
# Canis familiaris [2] = test: Inhibition of apomorphine-induced emesis in dog at 2 mg/kg, sc; format: functional, organism-based; design: dose 2 mg/kg; conditions: Canis lupus familiaris
# Outline: (§2)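 Unanaesthetised dogs. For emesis, compound given sc and dogs watched 45 min for an emetic response. For antagonism, compound given sc and apomorphine 100 μg/kg 15 min later.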
# Rattus norvegicus [3] = organism: Rattus norvegicus; test: Toxicity in Sprague-Dawley rat assessed as hyperactivity treated intra-accumbens injection pretreated with haloperiodol; format: organism-based; conditions: in vivo, other
# Outline: (§3)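 Male Sprague-Dawley rats (250 ± 25 g) with stereotaxic guide cannulae aimed at the nucleus accumbens. Tested 10–14 days after surgery with a bilateral 1 μL infusion over 60 s; each rat used once and placement checked histologically. Locomotion counted by photocell cage. Stereotypy scored, where 3–4 = biting, gnawing or licking. Pretreatments given ip: α-methyl-p-tyrosine 250 mg/kg 6 h before, or haloperidol 0.1, propranolol 5 or aceperone 2.5 mg/kg 30 min before.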
# Rattus norvegicus [4] = organism: Rattus norvegicus; test: Toxicity in Sprague-Dawley rat assessed as hyperactivity treated intra-accumbens injection pretreated with aceperone; format: organism-based; conditions: in vivo, other; outline: as §3
# Canis familiaris [5] = test: Toxicity in dog assessed as emesis at 2 mg/kg, sc; format: organism-based, Canis lupus familiaris; design: dose 2 mg/kg, route subcutaneous; conditions: in vivo; outline: as §2
# Mus musculus [6] = test: Toxicity in albino B.K.W mouse assessed as circling behaviour at 20 to 80 mg/kg, sc; format: organism-based; design: dose 20-80 mg/kg, route subcutaneous; conditions: in vivo
# Outline: (§4)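 Mice dosed subcutaneously at 20, 40 and 80 mg/kg in 1 mL/kg, doses as free base. Climbing scored as all four paws on the wire, giving a climbing index (% time over 30 min after the first climb) and the maximum time of a single climb. Circling was tested in mice with a unilateral caudate-putamen electrolesion, pre-selected for circling of 7 or more revolutions/2 min in response to apomorphine. Stereotypy was also recorded.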
# Canis familiaris [7] = test: Increase in heart rate in dog assessed as beats at 50 ug/kg, iv by cardiotachometer; format: functional, Canis lupus familiaris
# Outline: (§5)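 Anaesthetised dog (barbital 200 mg/kg). Compounds given intravenously, highest dose tested 1.0 mg/kg. Blood pressure recorded from the right femoral artery and heart rate by cardiometer. Resting heart rate, blood pressure and positive chronotropic responses were assessed after dosing. Doses calculated as free base.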
# Mus musculus [8] = test: Toxicity in albino B.K.W mouse assessed as stereotyped behaviour at 20 to 80 mg/kg, sc; format: organism-based; design: dose 20-80 mg/kg, route subcutaneous; conditions: in vivo; outline: as §4
# Felis catus [9] = organism: Felis catus; test: Inhibition of field stimulation-induced positive ionotrophic response in cat atria; format: functional; conditions: Cardiac atrium
# [10] = Toxicity in pigeon assessed as pecking; conditions: columbidae
# Outline: (§6)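 Pigeons. Compounds given intramuscularly at up to 4 mg/kg to test induction of pecking. Antagonism of pecking induced by apomorphine (1.62 μM/kg) was also tested, and ED50 values were estimated.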
# Rattus norvegicus [11] = organism: Rattus norvegicus; test: Toxicity in Sprague-Dawley rat assessed as hyperactivity treated bilateral injection into nucleus accumbens at > 6.25 ug; format: organism-based; conditions: in vivo, other; outline: as §3
# Mus musculus [12] = test: Toxicity in albino B.K.W mouse assessed as climbing behaviour at 20 to 80 mg/kg, sc; format: organism-based; design: dose 20-80 mg/kg, route subcutaneous; conditions: in vivo; outline: as §4
# Canis lupus familiaris = organism: Canis lupus familiaris; test: Inhibition of electric stimulated dog right cardioaccelerator nerve; format: functional
# Outline: (§7)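 Dog cardioaccelerator nerve preparation under barbital (200 mg/kg) anaesthesia. Compounds given intravenously up to 1.0 mg/kg. Positive chronotropic responses read by cardiometer, with blood pressure taken from the right femoral artery.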
# Rattus norvegicus [13] = test: Induction of rotation in rat with unilateral denervation of caudate nucleus at 4 mg/kg, sc; format: functional, organism-based; design: dose 4 mg/kg; outline: as §1
# Rattus norvegicus [14] = organism: Rattus norvegicus; test: Toxicity in Sprague-Dawley rat assessed as hyperactivity treated intra-accumbens injection pretreated with alpha-methyl-p-tyrosine; format: organism-based; conditions: in vivo, other; outline: as §3
# Columbidae [15] = test: Inhibition of apomorphine-induced pecking in pigeon; format: functional; outline: as §6
# Canis familiaris [16] = test: Increase in resting heart rate in dog at […], iv by cardiotachometer; format: functional, organism-based; conditions: Canis lupus familiaris; outline: as §5
# Rattus norvegicus [17] = organism: Rattus norvegicus; test: Toxicity in Sprague-Dawley rat assessed as sniffing at 12.5 to 50 ug injection into nucleus accumbens; format: organism-based; conditions: in vivo, other; outline: as §3
# Rattus norvegicus [18] = organism: Rattus norvegicus; test: Toxicity in Sprague-Dawley rat assessed as hyperactivity treated intra-accumbens injection; format: organism-based; conditions: in vivo, other; outline: as §3
# Felis catus [19] = organism: Felis catus; test: Inhibition of field stimulation-induced positive chronotrophic response in cat atria; format: functional; conditions: Cardiac atrium
# Rattus norvegicus [20] = organism: Rattus norvegicus; test: Toxicity in Sprague-Dawley rat assessed as hyperactivity treated intra-accumbens injection pretreated with propranolol; format: organism-based; conditions: in vivo, other; outline: as §3
# Canis familiaris [21] = test: Increase in blood pressure in dog at 50 ug/kg, iv by cardiotachometer; format: functional, Canis lupus familiaris; outline: as §5
# Rattus norvegicus [22] = test: Induction of rotation in rat with unilateral denervation of caudate nucleus at 0.25 mg/kg, sc; format: functional, organism-based; design: dose 0.25 mg/kg; outline: as §1
# Canis familiaris [23] = test: Increase in blood pressure in dog at 0.5 mg/kg, iv by cardiotachometer; format: functional, Canis lupus familiaris; outline: as §5
# Canis familiaris [24] = test: Increase in ionotrophic response in dog following field stimulation at 1 mg/kg, iv by cardiotachometer; format: functional, organism-based; design: dose 1 mg/kg; conditions: Canis lupus familiaris; outline: as §7
# Canis familiaris [25] = test: Increase in resting heart rate in dog at 0.5 mg/kg, iv by cardiotachometer; format: functional, organism-based; design: dose 0.5 mg/kg; conditions: Canis lupus familiaris; outline: as §5
# Canis familiaris [26] = test: Increase in heart rate in dog at 1 mg/kg, iv by cardiotachometer; format: functional, organism-based; design: dose 1 mg/kg; conditions: Canis lupus familiaris; outline: as §5
# Canis familiaris [27] = test: Increase in ionotrophic response in iv dosed dog following field stimulation assessed as minimum effective dose by cardiotachometer; format: functional, Canis lupus familiaris; design: unit not given here; outline: as §7
# Rattus norvegicus [28] = organism: Rattus norvegicus; test: Toxicity in Sprague-Dawley rat assessed as locomotor hyperactivity treated bilateral injection into nucleus accumbens at 50 ug; format: organism-based; conditions: in vivo, other; outline: as §3
# Columbidae [29] = test: Inhibition of apomorphine-induced pecking in pigeon at 3 umol/kg; format: functional; outline: as §6
# Canis familiaris [30] = test: Increase in heart rate in dog assessed as beats at 30 ug/kg, iv by cardiotachometer; format: functional, Canis lupus familiaris; outline: as §5
# Rattus norvegicus [31] = organism: Rattus norvegicus; test: Toxicity in Sprague-Dawley rat assessed as hyperactivity treated bilateral injection into nucleus accumbens; format: organism-based; conditions: in vivo, other; outline: as §3
# Rattus norvegicus [32] = organism: Rattus norvegicus; test: Toxicity in Sprague-Dawley rat assessed as biting up to 50 ug injection into nucleus accumbens; format: organism-based; conditions: in vivo, other; outline: as §3
# Canis familiaris [33] = test: Increase in blood pressure in dog at 30 ug/kg, iv by cardiotachometer; format: functional, Canis lupus familiaris; outline: as §5
# Rattus norvegicus [34] = organism: Rattus norvegicus; test: Toxicity in Sprague-Dawley rat assessed as gnawing up to 50 ug injection into nucleus accumbens; format: organism-based; conditions: in vivo, other; outline: as §3
# Rattus norvegicus [35] = organism: Rattus norvegicus; test: Toxicity in Sprague-Dawley rat assessed as licking up to 50 ug injection into nucleus accumbens; format: organism-based; conditions: in vivo, other; outline: as §3
# Rattus norvegicus [36] = organism: Rattus norvegicus; test: Toxicity in Sprague-Dawley rat assessed as sniffing at 50 ug injection into nucleus accumbens; format: organism-based; conditions: in vivo, other; outline: as §3
# Mus musculus [37] = test: Toxicity in albino B.K.W mouse assessed as stereotyped head and limb movement at 40 to 80 mg/kg, sc; format: organism-based; design: dose 40-80 mg/kg, route subcutaneous; conditions: in vivo; outline: as §4
Structure (SMILES),Activity (Canis familiaris [2]),Activity (Canis familiaris [5]),Activity (Mus musculus [6]),Activity (Mus musculus [8]),inhibition (Felis catus [9]),Activity [10],Activity (Mus musculus [12]),inhibition (Canis lupus familiaris),Activity (Rattus norvegicus [13]),inhibition (Felis catus [19]),Activity (Rattus norvegicus [28]),further results
C[C@H](N)Cc1ccccc1,–,–,–,–,–,–,–,–,–,–,–,Activity (Rattus norvegicus [1]): Active
Br.CC(N)Cc1ccc(O)c(O)c1 (racemic),inactive,Non-toxic,Non-toxic,Non-toxic,inactive,Non-toxic,Non-toxic,inactive,inactive,inactive,–,Activity (Rattus norvegicus [3]): Non-toxic; Activity (Rattus norvegicus [4]): Toxic; Activity (Canis familiaris [7]): 50 bpm; Activity (Rattus norvegicus [11]): Toxic; Activity (Rattus norvegicus [14]): Non-toxic; inhibition (Columbidae [15]): Active; Activity (Canis familiaris [16]): Active; Activity (Rattus norvegicus [17]): Toxic; Activity (Rattus norvegicus [18]): Toxic; Activity (Rattus norvegicus [20]): Toxic; Activity (Canis familiaris [21]): 80%
CN1CCc2cccc3c2[C@H]1Cc1ccc(O)c(O)c1-3,–,–,–,–,–,–,–,–,–,–,–,Activity (Rattus norvegicus [22]): Active
Br.CCCN(CCC)C(C)Cc1ccc(O)c(O)c1 (racemic),inactive,Non-toxic,Non-toxic,Non-toxic,inactive,Non-toxic,Non-toxic,inactive,inactive,inactive,Toxic,Activity (Canis familiaris [23]): <=10 mmHg; Activity (Canis familiaris [24]): Active; Activity (Canis familiaris [25]): inactive; Activity (Rattus norvegicus [17]): Toxic; Activity (Canis familiaris [26]): Active; MED (Canis familiaris [27]): 20
COc1cc(CC(C)N)c(OC)cc1C (stereo unspecified),–,–,–,–,–,–,–,–,–,–,–,inhibition (Columbidae [29]): Active
Br.CCCNC(C)Cc1ccc(O)c(O)c1 (racemic),inactive,Non-toxic,Non-toxic,Non-toxic,inactive,Non-toxic,Non-toxic,inactive,inactive,inactive,–,Activity (Canis familiaris [30]): 35 bpm; Activity (Rattus norvegicus [3]): Non-toxic; Activity (Rattus norvegicus [31]): Toxic; Activity (Rattus norvegicus [32]): Toxic; Activity (Rattus norvegicus [4]): Toxic; Activity (Canis familiaris [33]): 35%; Activity (Rattus norvegicus [14]): Non-toxic; Activity (Rattus norvegicus [34]): Toxic; Activity (Rattus norvegicus [35]): Toxic; Activity (Canis familiaris [16]): Active; Activity (Rattus norvegicus [18]): Toxic; Activity (Rattus norvegicus [20]): Toxic
Br.CCNC(C)Cc1ccc(O)c(O)c1 (racemic),inactive,Non-toxic,Non-toxic,Non-toxic,inactive,Non-toxic,Non-toxic,inactive,–,inactive,Toxic,Activity (Rattus norvegicus [36]): Toxic
Br.CCN(CC)C(C)Cc1ccc(O)c(O)c1 (racemic),inactive,Non-toxic,Non-toxic,Non-toxic,inactive,Non-toxic,Non-toxic,inactive,–,inactive,Toxic,Activity (Canis familiaris [23]): <=10 mmHg; Activity (Rattus norvegicus [32]): Non-toxic; Activity (Canis familiaris [25]): inactive; Activity (Rattus norvegicus [34]): Non-toxic; Activity (Rattus norvegicus [35]): Non-toxic; inhibition (Columbidae [15]): Active; Activity (Mus musculus [37]): Toxic
